Assay results: ChEMBL document CHEMBL5154634, “A Modular Synthetic Route Involving N-Aryl-2-nitrosoaniline Intermediates Leads to a New Series of 3-Substituted Halogenated Phenazine Antibacterial Agents” (J Med Chem, 2021)
Values after ≈ are worked out from the molar mass of the structure shown.

How the values were obtained:
Staphylococcus aureus [1] = test: Antibacterial activity against methicillin-resistant Staphylococcus aureus BAA-1707 assessed as bacterial growth inhibition incubated for 16 hrs by broth microdilution susceptibility test; format: functional
Procedure, shortened: (§1)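 CLSI broth microdilution with 11 twofold dilutions (0.05–50 μM). About 10^5 cells per well from a log-phase culture. DMSO vehicle up to 0.5% v/v. At least three independent experiments.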

[2] = tested on: Staphylococcus epidermidis; test: Antibacterial activity against methicillin-resistant Staphylococcus epidermidis ATCC 35984 assessed as bacterial growth inhibition incubated for 16 hrs by broth microdilution susceptibility test; format: functional; procedure, shortened: as §1
Enterococcus faecium [3] = test: Antibacterial activity against vancomycin-resistant Enterococcus faecium ATCC 700221 assessed as bacterial growth inhibition incubated for 16 hrs by broth microdilution susceptibility test; format: functional
Procedure, shortened: (§2)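 CLSI broth microdilution with 11 twofold dilutions (0.05–50 μM). Medium was LB for the staphylococci and BHI for VRE 700221. About 10^5 cells per well from a log-phase culture. […] DMSO vehicle up to 0.5% v/v. At least three independent experiments.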

Enterococcus faecalis [4] = test: Antibacterial activity against Enterococcus faecalis OG1RF ATCC 47077 assessed as bacterial growth inhibition incubated for 16 hrs by broth microdilution susceptibility test; format: functional
[5] = tested on: Mycobacterium tuberculosis; test: Antibacterial activity against Mycobacterium tuberculosis CDC1551 assessed as bacterial growth inhibition incubated for 5 days by luminescence based analysis; format: functional; conditions: CDC1551, 120 h, time 5 day
Procedure, shortened: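 Bioluminescent Mtb-lux CDC1551 reporter grown in Middlebrook 7H9 with 0.05% Tween 80, 10% OADC and kanamycin to OD600 0.4–0.8, then diluted to OD600 0.02. Added to twofold drug dilutions (0.003–200 μM). Incubated 5 days at 37 °C, 5% CO2. Luminescence read against 1% DMSO and 10 μM rifampicin controls to give % growth inhibition. MIC taken from a modified Gompertz fit.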

J774 = test: Cytotoxicity against mouse J774 cells assessed as reduction in cell viability […] by Alamar blue assay; format: toxicity, cell-based
HepG2 = test: Cytotoxicity against human HepG2 cells assessed as reduction in cell viability […] by Alamar blue assay; format: toxicity, cell-based
[6] = tested on: Staphylococcus epidermidis; test: Bactericidal activity against methicillin-resistant Staphylococcus epidermidis ATCC 35984 planktonic cells assessed as planktonic eradication incubated for 24 hrs followed by incubation for overnight in fresh medium by Calgary biofilm device assay; format: functional
Procedure, shortened: (§3)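 Calgary biofilm device. Biofilms grown 24 h at 37 °C in TSB with 0.5% glucose, then challenged 24 h with twofold compound dilutions. 20 μL of challenge medium transferred into fresh TSB with 0.5% glucose and incubated overnight at 37 °C. MBC is the concentration with no visible turbidity. At least three independent experiments.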

Enterococcus faecium [7] = test: Bactericidal activity against methicillin-resistant vancomycin-resistant Enterococcus faecium ATCC 700221 planktonic cells assessed as planktonic eradication incubated for 24 hrs followed by incubation for overnight in fresh medium by Calgary biofilm device assay; format: functional; procedure, shortened: as §3
Enterococcus faecium [8] = test: Antibiofilm activity against methicillin-resistant vancomycin-resistant Enterococcus faecium ATCC 700221 biofilms assessed as biofilm eradication incubated for 24 hrs followed by incubation for 24 hrs in fresh medium by Calgary biofilm device assay; format: functional
Procedure, shortened: (§4)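 Calgary biofilm device. Mid-log culture diluted 1000-fold in TSB with 0.5% glucose; biofilms grown on pegs 24 h at 37 °C. Pegs washed and challenged with twofold compound dilutions for 24 h at 37 °C, then moved to fresh medium for 24 h. MBEC is the lowest concentration leaving wells non-turbid. At least three independent experiments.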

Erythrocyte = test: Hemolytic activity against human RBC at 200 uM measured after 1 hr; format: toxicity, cell-based
Procedure, shortened: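 2% hRBCs exposed to compound at 200 μM final, added from DMSO stock, for 1 h at 37 °C. Supernatant OD read at 405 nm. Hemolysis normalized between DMSO (0%) and Triton X (100%); three independent experiments.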

Staphylococcus aureus [9] = test: Bactericidal activity against methicillin-resistant Staphylococcus aureus BAA-1707 planktonic cells assessed as planktonic eradication incubated for 24 hrs followed by incubation for overnight in fresh medium by Calgary biofilm device assay; format: functional; procedure, shortened: as §3
[10] = tested on: Staphylococcus epidermidis; test: Antibiofilm activity against methicillin-resistant Staphylococcus epidermidis ATCC 35984 biofilms assessed as biofilm eradication incubated for 24 hrs followed by incubation for 24 hrs in fresh medium by Calgary biofilm device assay; format: functional; procedure, shortened: as §4
Staphylococcus aureus [11] = test: Antibacterial activity against methicillin-resistant Staphylococcus aureus BAA-44 assessed as bacterial growth inhibition incubated for 16 hrs by broth microdilution susceptibility test; format: functional; procedure, shortened: as §2
[12] = tested on: Mycobacterium tuberculosis; test: Antibacterial activity against Mycobacterium tuberculosis H37Ra ATCC 25177 assessed as bacterial growth inhibition incubated for 7 days by absorbance based analysis; format: functional; conditions: H37Ra ATCC 25177, 168 h, time 7 day
Procedure, shortened: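 H37Ra grown 2 weeks in Middlebrook 7H9, then diluted to OD600 0.01. Compounds added in twofold dilutions, final 0.024–50 μM, with 0.5% DMSO and streptomycin as positive control. Incubated 7 days at 37 °C. MIC is the lowest concentration with no growth, with OD600 recorded. At least three independent experiments.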

HeLa = test: Cytotoxicity against human HeLa cells assessed as reduction in cell viability incubated for 24 hrs by LDH release assay; format: toxicity, cell-based
Procedure, shortened: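 HeLa cells in DMEM with 10% FBS, treated at 70–80% confluence with 25, 50 and 100 μM for 24 h. LDH in supernatant measured by 30 min reaction at room temperature, then stop solution and absorbance at 490 nm. Controls: 2% Triton X-100 (maximum), medium only, DMSO vehicle. Three independent experiments.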

Staphylococcus aureus [13] = test: Antibiofilm activity against methicillin-resistant Staphylococcus aureus BAA-1707 biofilms assessed as biofilm eradication incubated for 24 hrs followed by incubation for 24 hrs in fresh medium by Calgary biofilm device assay; format: functional; procedure, shortened: as §4
[14] = Dissociation constant, pKa of the compound at 125 uM by UV-vis spectrophotometric analysis; format: physicochemical
Procedure, shortened: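 Compound at 125 μM final in phosphate buffers (KH₂PO₄/Na₂HPO₄) in 1:1 water/methanol, pH 4.07–9.66; ammonium hydroxide added for pH above 9.80. UV-vis scans 200–800 nm to find λmax of phenol and phenolate forms. Absorbance at each λmax plotted against pH.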

Enterococcus faecalis [15] = test: Bactericidal activity against […] Enterococcus faecalis OG1RF ATCC 47077 planktonic cells assessed as planktonic eradication incubated for 24 hrs followed by incubation for overnight in fresh medium by Calgary biofilm device assay; format: functional
Procedure, shortened: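 Calgary biofilm device in BHI. Biofilms grown 24 h at 37 °C and challenged 24 h with twofold compound dilutions. Challenge medium subcultured 1:10 into fresh BHI overnight at 37 °C. MBC is the concentration with no turbidity. At least three independent experiments.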

Enterococcus faecalis [16] = test: Antibiofilm activity against Enterococcus faecalis OG1RF ATCC 47077 biofilms assessed as biofilm eradication incubated for 24 hrs followed by incubation for 24 hrs in fresh medium by Calgary biofilm device assay; format: functional
Procedure, shortened: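 Calgary biofilm device. Biofilms grown 24 h at 37 °C in BHI from mid-log culture diluted 1000-fold. Pegs washed and then challenged 24 h with twofold serial dilutions. Pegs moved to fresh BHI for 24 h recovery. MBEC = lowest concentration leaving no turbidity; at least three independent experiments.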

Row | SMILES | MIC (Staphylococcus aureus [1]) | MIC [2] | MIC (Enterococcus faecium [3]) | MIC (Enterococcus faecalis [4]) | MIC [5] | IC50 (J774) | IC50 (HepG2) | MBC [6] | MBC (Enterococcus faecium [7]) | MBEC (Enterococcus faecium [8]) | Activity (Erythrocyte) | MBC (Staphylococcus aureus [9]) | MBEC [10] | MIC (Staphylococcus aureus [11]) | MIC [12] | IC50 (HeLa) | MBEC (Staphylococcus aureus [13]) | pKa at 125 µM [14] | MBC (Enterococcus faecalis [15]) | MBEC (Enterococcus faecalis [16])
1 | Cc1ccc2nc3c(O)c(Br)c(Cl)c(Br)c3nc2c1C | 0.05 µM (≈ 0.0208 µg/mL) | ≤ 0.05 µM | 0.08 µM (≈ 0.0333 µg/mL) | 0.2 µM (≈ 0.0833 µg/mL) | 3.62 µM (≈ 1.51 µg/mL) | > 200 µM | > 200 µM | 3.13 µM (≈ 1.3 µg/mL) | 0.78 µM (≈ 0.325 µg/mL) | 0.3 µM | <= 1% | – | – | – | – | – | – | – | – | –
2 | Oc1c(Br)c(Cl)c(Br)c2nc3ccc(I)cc3nc12 | 0.15 µM (≈ 0.0772 µg/mL) | 0.3 µM (≈ 0.154 µg/mL) | – | 1.56 µM (≈ 0.802 µg/mL) | – | – | – | 6.25 µM (≈ 3.21 µg/mL) | 4.69 µM (≈ 2.41 µg/mL) | 3.13 µM | 3% | 12.5 µM (≈ 6.43 µg/mL) | 6.25 µM | – | – | – | – | – | – | –
3 | Oc1c(Br)cc(Br)c2nc3cc(Cl)ccc3nc12 | 0.1 µM (≈ 0.0388 µg/mL) | – | – | – | – | – | – | – | – | – | – | – | – | – | – | – | – | – | – | –
4 | Oc1cc(Cl)cc2nc3c(Cl)cc(Cl)cc3nc12 | – | – | – | 9.38 µM (≈ 2.81 µg/mL) | 2.31 µM (≈ 0.692 µg/mL) | > 200 µM | > 200 µM | – | – | – | <= 1% | 18.8 µM (≈ 5.63 µg/mL) | – | 0.3 µM (≈ 0.0899 µg/mL) | 3.13 µM (≈ 0.938 µg/mL) | > 100 µM | 75 µM | 6.89 | – | –
5 | Oc1cc(Cl)cc2nc3ccc(F)cc3nc12 | 6.25 µM (≈ 1.55 µg/mL) | – | – | – | – | – | – | – | – | – | – | – | – | – | – | – | – | – | – | –
6 | Oc1c(Br)c(Cl)c(Br)c2nc3c(Br)cccc3nc12 | – | 0.1 µM (≈ 0.0467 µg/mL) | 0.15 µM (≈ 0.0701 µg/mL) | – | 3.91 µM (≈ 1.83 µg/mL) | > 200 µM | > 200 µM | – | – | 0.3 µM | <= 1% | 3.13 µM (≈ 1.46 µg/mL) | […] | 0.2 µM (≈ 0.0935 µg/mL) | – | 100 µM | 6.25 µM | – | 6.25 µM (≈ 2.92 µg/mL) | –
7 | c1ccc(CN(CCN(Cc2ccccn2)Cc2ccccn2)Cc2ccccn2)nc1 | 46.9 µM (≈ 19.9 µg/mL) | – | – | 46.9 µM (≈ 19.9 µg/mL) | – | – | – | – | 188 µM (≈ 79.8 µg/mL) | >2000 µM | <= 1% | 250 µM (≈ 106 µg/mL) | >2000 µM | 46.9 µM (≈ 19.9 µg/mL) | – | – | >2000 µM | – | 500 µM (≈ 212 µg/mL) | >2000 µM
8 | Cc1cccc2nc3c(O)c(Br)c(SCCO)c(Br)c3nc12 | 6.25 µM (≈ 2.78 µg/mL) | – | 12.5 µM (≈ 5.55 µg/mL) | – | – | – | – | – | – | – | – | – | – | 6.25 µM (≈ 2.78 µg/mL) | – | – | – | – | – | –
9 | Cc1cccc2nc3c(O)c(Br)cc(Br)c3nc12 | 0.3 µM (≈ 0.11 µg/mL) | – | – | – | – | – | – | – | – | – | – | – | – | – | – | – | – | – | – | –
10 | Oc1cccc2nc3ccccc3nc12 | 50 µM (≈ 9.81 µg/mL) | 37.5 µM (≈ 7.36 µg/mL) | > 50 µM | > 50 µM | – | – | – | – | – | – | – | – | – | 50 µM (≈ 9.81 µg/mL) | – | – | – | – | – | –
11 | Oc1c(Br)c(Cl)c(Br)c2nc3c(Oc4ccccc4)cccc3nc12 | – | 0.2 µM (≈ 0.0961 µg/mL) | 0.15 µM (≈ 0.0721 µg/mL) | 0.78 µM (≈ 0.375 µg/mL) | 3.01 µM (≈ 1.45 µg/mL) | > 200 µM | > 200 µM | 1.56 µM (≈ 0.75 µg/mL) | 0.78 µM (≈ 0.375 µg/mL) | 0.39 µM | 2.6% | […] | – | 0.1 µM (≈ 0.0481 µg/mL) | 3.13 µM (≈ 1.5 µg/mL) | > 100 µM | 1.56 µM | – | – | 75 µM
12 | COCCOCCOCCOCCSc1c(Br)c(O)c2nc3cccc(C)c3nc2c1Br | – | 2.35 µM (≈ 1.39 µg/mL) | 3.13 µM (≈ 1.85 µg/mL) | – | – | – | – | – | – | – | – | – | – | – | – | – | – | 7.93 | – | –
